Measured values from ChEMBL document CHEMBL4433203, “Design, synthesis, and evaluation of isoflavone analogs as multifunctional agents for the treatment of Alzheimer's disease” (Eur J Med Chem, 2019).
Activity calls are given as the source filed them. No cut-off for these calls is given here.

Columns and labels:
Acetylcholinesterase = biological target: T1, Acetylcholinesterase (Mus musculus, UniProt P21836); experiment: Inhibition of mouse brain AChE using acetylthiocholine iodide as substrate measured after 30 mins by Ellman's method; details: read-out: IC50
T1 sequence (P21836 whole entry): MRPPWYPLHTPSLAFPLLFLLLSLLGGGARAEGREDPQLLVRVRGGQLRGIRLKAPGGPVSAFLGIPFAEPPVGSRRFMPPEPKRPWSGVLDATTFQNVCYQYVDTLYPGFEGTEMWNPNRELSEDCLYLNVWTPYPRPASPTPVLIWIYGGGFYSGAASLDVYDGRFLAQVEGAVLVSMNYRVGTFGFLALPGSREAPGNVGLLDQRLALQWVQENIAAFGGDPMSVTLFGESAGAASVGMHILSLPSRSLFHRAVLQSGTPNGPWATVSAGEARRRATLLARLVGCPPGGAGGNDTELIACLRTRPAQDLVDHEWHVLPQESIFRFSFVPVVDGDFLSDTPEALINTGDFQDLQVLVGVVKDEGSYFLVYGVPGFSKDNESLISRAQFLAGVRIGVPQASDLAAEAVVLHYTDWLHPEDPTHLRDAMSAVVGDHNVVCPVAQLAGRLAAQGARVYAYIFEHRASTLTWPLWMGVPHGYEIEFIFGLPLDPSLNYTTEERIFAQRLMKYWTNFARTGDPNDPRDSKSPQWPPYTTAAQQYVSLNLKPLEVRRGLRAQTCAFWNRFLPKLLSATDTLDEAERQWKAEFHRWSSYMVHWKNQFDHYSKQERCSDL

Histamine H3 receptor = Histamine H3 receptor (Homo sapiens, UniProt Q9Y5N1); experiment: Inhibition of human H3R expressed in methylhistamine-induced human H3-bla U2OS cells at 10 uM incubated for 30 mins by beta-lactamase complementation technology relative to control; type: cell-based
Chain of Histamine H3 receptor (Q9Y5N1 whole entry): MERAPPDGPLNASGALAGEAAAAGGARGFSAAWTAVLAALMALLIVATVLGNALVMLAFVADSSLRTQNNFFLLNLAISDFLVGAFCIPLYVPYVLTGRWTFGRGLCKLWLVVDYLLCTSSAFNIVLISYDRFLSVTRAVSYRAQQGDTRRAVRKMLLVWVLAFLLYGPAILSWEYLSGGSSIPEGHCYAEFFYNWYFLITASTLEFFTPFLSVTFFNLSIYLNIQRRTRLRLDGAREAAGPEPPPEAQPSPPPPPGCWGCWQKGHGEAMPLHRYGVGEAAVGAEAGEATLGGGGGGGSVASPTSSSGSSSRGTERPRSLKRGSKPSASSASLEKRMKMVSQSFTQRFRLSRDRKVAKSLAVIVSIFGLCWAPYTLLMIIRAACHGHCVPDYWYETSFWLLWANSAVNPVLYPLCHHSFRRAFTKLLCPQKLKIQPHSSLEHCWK

H3R = experiment: Selectivity index, ratio of CC50 for human SH-SY5Y cells to IC50 for inhibition of human H3R expressed in methylhistamine-induced human H3-bla U2OS cells; type: toxicity, cell-based; details: read-out: Ratio CC50/IC50
How it was run: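 For IC50, H3-bla U2OS cells (human H3R–Gal4-VP16 plus β-arrestin/TEV, β-lactamase reporter) were seeded for 18 h. Compound was added for 30 min, then 400 nM methylhistamine (stock) for 5 h and FRET-B/G substrate for 2 h. Read 460/530 nm, triplicate per concentration, IC50 from log curves.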

BV-2 [1] = experiment: Cytotoxicity activity in mouse BV2 cells assessed as reduction in cell viability up to 100 uM measured after 72 hrs incubation by MTT assay; type: cell-based; details: bv-2, 72 h
Mus musculus [2] = experiment: Antialzheimer activity in ICR mouse model of scopolamine-induced cognitive deficit assessed as prolongation of scopolamine-induced latency at 10 to 30 mg/kg, po treated for 1 hr followed by scopolamine challenge for 30 mins by step-down passive avoidance test; type: functional, organism-based
How it was run: (§1)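 ICR mice, six weeks old, 18-22 g, either sex, n = 15/group. […] Step-down test used foot shock of 20 V, 0.5 mA, 2 s, with a training trial and a test 24 h later. Read-outs were latency to first step-down and number of shocks in 5 min. Mean ± SEM.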

BV-2 [3] = experiment: Antiinflammatory activity in mouse BV2 cells assessed as reduction in LPS-induced IL-6 production at 10 uM pretreated for 1 hr followed by LPS challenge and measured after 24 hrs by ELISA assay; type: functional, cell-based
BV-2 [4] = experiment: Antiinflammatory activity in mouse BV2 cells assessed as reduction in LPS-induced TNF-alpha production at 10 uM pretreated for 1 hr followed by LPS challenge and measured after 24 hrs by ELISA assay; type: functional, cell-based
[5] = Acute toxicity ICR mouse assessed as mortality at 0 to 1000 mg/kg, po measured up to 14 days; type: organism-based; details: in vivo, 336 h
How it was run: (§2)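 Male ICR mice (22 days, 20–22 g), n = 5 per group, chow and water ad libitum, 12 h light/dark cycle. Single oral dose of 0, 100, 200, 500 or 1000 mg/kg in 0.5% CMC-Na. Observed continuously for the first 4 h, intermittently over the next 24 h, then occasionally to 14 days. Euthanized on day 14.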

[6] = Acute toxicity ICR mouse assessed as induction of abnormal behavior at 0 to 1000 mg/kg, po measured up to 14 days; type: organism-based; details: in vivo, 336 h; how it was run: as §2
[7] = Acute toxicity ICR mouse assessed as effect on body weight change at 0 to 1000 mg/kg, po measured up to 14 days; type: organism-based; details: in vivo, 336 h; how it was run: as §2
[8] = Acute toxicity ICR mouse assessed as induction of macroscopic abnormalities in heart at 0 to 1000 mg/kg, po measured after 14 days; type: organism-based; details: in vivo, 336 h; how it was run: as §2
[9] = Tmax in ICR mouse at 30 mg/kg, po measured upto 48 hrs by LCMS/MS method; type: ADME, organism-based; details: in vivo
[10] = Cmax in ICR mouse brain at 30 mg/kg, po measured after 40 mins by LCMS/MS method; type: ADME, organism-based; parameters: dose 30 mg/kg, route oral
How it was run: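 ICR mice got a single oral dose of 30 mg/kg. At 40 min they were sacrificed and plasma and brain collected. Compound in both was quantified by LC-MS/MS. Log BB is the log of the brain-to-blood concentration ratio. Methods state n = 5, table footnote n = 6. Mean ± SEM.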

Mus musculus [11] = experiment: Antialzheimer activity in ICR mouse model of scopolamine-induced cognitive deficit assessed as reduction scopolamine-induced error times at 10 to 30 mg/kg, po treated for 1 hr followed by scopolamine challenge for 30 mins by step-down passive avoidance test; type: functional, organism-based; how it was run: as §1

With `CCN(C)CCCCOc1ccc2c(=O)c(-c3ccc(OCCN4CCCCC4)cc3)coc2c1` the IC50 (Acetylcholinesterase) was 81 nM, the inhibition (Histamine H3 receptor) was 75.2% and the selectivity ratio (H3R) was > 370. The Activity (BV-2 [1]) was “Non-Toxic”, the Activity (Mus musculus [2]) was “Dose-dependent effect” and the Activity (BV-2 [3]) was “Active”. For the same molecule, the Activity (BV-2 [4]) was “Active”, the Activity [5] was “Non-Toxic” and the Activity [6] was “Non-Toxic”. For the same molecule, the Activity [7] was “Non-Toxic”, the Activity [8] was “Non-Toxic” and the Tmax [9] was 39 min. The Cmax [10] was 762 ng/mL and the Activity (Mus musculus [11]) was “Dose-dependent effect”.
